# “And” between values parts separate entries of the source, which are not always exact repeats. Identical values can stand only once.
# Tests used:
# Format in all cases: toxicity, cell-based
# [1] = system: U2OS; assay: Multiplex assay against U2OS; conditions: human, number of replicates 2
# In short: (§1)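 With compound added, live cells were imaged on a CQ1 microscope at 37°C and 5% CO2; staining with Hoechst33342, BioTracker Green Microtubule Cytoskeleton Dye, MitoTracker Red and Annexin V Alexa Fluor 680 had been done at seeding. The CellPathfinder machine-learning gating scheme split cells into Hoechst high-intensity objects or normal cells, normal cells into healthy, pyknosed or fragmented nuclei, and pyknosed cells into mitotic or apoptotic. The tubulin, mitochondrial-mass and membrane-permeability phenotypes are per cents of healthy-nucleus cells.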
# [2] = system: HEK-293T; assay: Multiplex assay against HEK293T; conditions: human, number of replicates 2; in short: as §1
# [3] = system: Fibroblast; assay: Multiplex assay against human fibroblast; conditions: number of replicates 2; in short: as §1
# [4] = 12 h, 1 µM, compound concentration 1 uM
# [5] = 12 h, 10 µM, compound concentration 10 uM
# [6] = 24 h, 1 µM, compound concentration 1 uM
# [7] = 24 h, 10 µM, compound concentration 10 uM
# [8] = 48 h, 1 µM, compound concentration 1 uM
# [9] = 48 h, 10 µM, compound concentration 10 uM
structure (smiles),measurement,setting,value
Fc1cccc(-n2cnc3c(NCc4nc5ccc(F)c(F)c5[nH]4)nc(N4CCOCC4)nc32)c1,Population Fragmented Nuclei (%),[1]; [4],13%
same,Population Healthy Nuclei (%),[1]; [4],59% and 53%
same,Population Hoechst High Intensity Objects (%),[1]; [4],0%
same,Population Membrane Permeable-Phenotype (%),[1]; [4],2% and 5%
same,Population Mitochondria Different-Phenotype (%),[1]; [4],5% and 0%
same,Population Normal (%),[1]; [4],99% and 100%
same,Population Pyknosed Nuclei (%),[1]; [4],27% and 32%
same,Population Tubulin-Different-Phenotype (%),[1]; [4],68% and 31%
same,Population Apoptotic (%),[1]; [5],86% and 90%
same,Population Hoechst High Intensity Objects (%),[1]; [5],0%
same,Population Membrane Permeable-Phenotype (%),[1]; [5],33% and 45%
same,Population Mitochondria Different-Phenotype (%),[1]; [5],33% and 52%
same,Population Mitotic Cells (%),[1]; [5],13% and 9%
same,Population Normal (%),[1]; [5],100% and 99%
same,Population Pyknosed Nuclei (%),[1]; [5],41% and 57%
same,Population Tubulin-Different-Phenotype (%),[1]; [5],100% and 78%
same,Population Apoptotic (%),[1]; [6],63% and 97%
same,Population Fragmented Nuclei (%),[1]; [6],8% and 19%
same,Population Healthy Nuclei (%),[1]; [6],14% and 15%
same,Population Hoechst High Intensity Objects (%),[1]; [6],5% and 3%
same,Population Membrane Permeable-Phenotype (%),[1]; [6],12% and 28%
same,Population Mitochondria Different-Phenotype (%),[1]; [6],12% and 23%
same,Population Normal (%),[1]; [6],95% and 96%
same,Population Pyknosed Nuclei (%),[1]; [6],77% and 64%
same,Population Tubulin-Different-Phenotype (%),[1]; [6],37% and 73%
same,Population Apoptotic (%),[1]; [7],90% and 94%
same,Population Hoechst High Intensity Objects (%),[1]; [7],0% and 1%
same,Population Mitochondria Different-Phenotype (%),[1]; [7],100% and 69%
same,Population Mitotic Cells (%),[1]; [7],9% and 5%
same,Population Normal (%),[1]; [7],100% and 98%
same,Population Pyknosed Nuclei (%),[1]; [7],55% and 76%
same,Population Tubulin-Different-Phenotype (%),[1]; [7],100% and 65%
same,Population Apoptotic (%),[1]; [8],87% and 100%
same,Population Fragmented Nuclei (%),[1]; [8],8% and 21%
same,Population Healthy Nuclei (%),[1]; [8],2% and 8%
same,Population Hoechst High Intensity Objects (%),[1]; [8],6%
same,Population Membrane Permeable-Phenotype (%),[1]; [8],100% and 42%
same,Population Mitotic Cells (%),[1]; [8],12% and 0%
same,Population Normal (%),[1]; [8],93%
same,Population Pyknosed Nuclei (%),[1]; [8],89% and 70%
same,Population Tubulin-Different-Phenotype (%),[1]; [8],100% and 94%
same,Population Apoptotic (%),[1]; [9],100% and 99%
same,Population Healthy Nuclei (%),[1]; [9],4% and 10%
same,Population Hoechst High Intensity Objects (%),[1]; [9],0%
same,Population Membrane Permeable-Phenotype (%),[1]; [9],100% and 60%
same,Population Mitochondria Different-Phenotype (%),[1]; [9],50% and 93%
same,Population Mitotic Cells (%),[1]; [9],0%
same,Population Normal (%),[1]; [9],100%
same,Population Pyknosed Nuclei (%),[1]; [9],46% and 81%
same,Population Tubulin-Different-Phenotype (%),[1]; [9],100% and 73%
same,Population Apoptotic (%),[2]; [4],54% and 71%
same,Population Fragmented Nuclei (%),[2]; [4],7% and 5%
same,Population Healthy Nuclei (%),[2]; [4],81% and 64%
same,Population Hoechst High Intensity Objects (%),[2]; [4],12% and 18%
same,Population Membrane Permeable-Phenotype (%),[2]; [4],2%
same,Population Mitochondria Different-Phenotype (%),[2]; [4],61% and 54%
same,Population Mitotic Cells (%),[2]; [4],45% and 28%
same,Population Normal (%),[2]; [4],87% and 81%
same,Population Pyknosed Nuclei (%),[2]; [4],10% and 29%
same,Population Tubulin-Different-Phenotype (%),[2]; [4],86% and 80%
same,Total Cell Count,[2]; [4],334 and 362
same,Population Apoptotic (%),[2]; [5],69% and 80%
same,Population Fragmented Nuclei (%),[2]; [5],1% and 4%
same,Population Healthy Nuclei (%),[2]; [5],80% and 73%
same,Population Hoechst High Intensity Objects (%),[2]; [5],6% and 11%
same,Population Membrane Permeable-Phenotype (%),[2]; [5],2% and 3%
same,Population Mitochondria Different-Phenotype (%),[2]; [5],81% and 68%
same,Population Mitotic Cells (%),[2]; [5],30% and 20%
same,Population Normal (%),[2]; [5],93% and 88%
same,Population Pyknosed Nuclei (%),[2]; [5],18% and 22%
same,Population Tubulin-Different-Phenotype (%),[2]; [5],94%
same,Total Cell Count,[2]; [5],319 and 328
same,Population Apoptotic (%),[2]; [6],65% and 77%
same,Population Fragmented Nuclei (%),[2]; [6],3% and 7%
same,Population Healthy Nuclei (%),[2]; [6],83% and 57%
same,Population Hoechst High Intensity Objects (%),[2]; [6],22% and 24%
same,Population Membrane Permeable-Phenotype (%),[2]; [6],0% and 1%
same,Population Mitochondria Different-Phenotype (%),[2]; [6],75% and 72%
same,Population Mitotic Cells (%),[2]; [6],34% and 22%
same,Population Normal (%),[2]; [6],77% and 75%
same,Population Pyknosed Nuclei (%),[2]; [6],12% and 35%
same,Population Tubulin-Different-Phenotype (%),[2]; [6],88% and 80%
same,Total Cell Count,[2]; [6],263 and 293
same,Population Apoptotic (%),[2]; [7],82% and 62%
same,Population Fragmented Nuclei (%),[2]; [7],3% and 2%
same,Population Healthy Nuclei (%),[2]; [7],85% and 88%
same,Population Hoechst High Intensity Objects (%),[2]; [7],13% and 15%
same,Population Membrane Permeable-Phenotype (%),[2]; [7],1% and 2%
same,Population Mitochondria Different-Phenotype (%),[2]; [7],83% and 82%
same,Population Mitotic Cells (%),[2]; [7],17% and 37%
same,Population Normal (%),[2]; [7],86% and 84%
same,Population Pyknosed Nuclei (%),[2]; [7],10% and 8%
same,Population Tubulin-Different-Phenotype (%),[2]; [7],93% and 94%
same,Total Cell Count,[2]; [7],366 and 334
same,Population Apoptotic (%),[2]; [8],69% and 80%
same,Population Fragmented Nuclei (%),[2]; [8],5% and 7%
same,Population Healthy Nuclei (%),[2]; [8],82% and 60%
same,Population Hoechst High Intensity Objects (%),[2]; [8],23% and 24%
same,Population Membrane Permeable-Phenotype (%),[2]; [8],1% and 3%
same,Population Mitochondria Different-Phenotype (%),[2]; [8],84% and 70%
same,Population Mitotic Cells (%),[2]; [8],30% and 19%
same,Population Normal (%),[2]; [8],76% and 75%
same,Population Pyknosed Nuclei (%),[2]; [8],11% and 32%
same,Population Tubulin-Different-Phenotype (%),[2]; [8],88% and 73%
same,Total Cell Count,[2]; [8],251 and 297
same,Population Apoptotic (%),[2]; [9],89% and 85%
same,Population Fragmented Nuclei (%),[2]; [9],4% and 5%
same,Population Healthy Nuclei (%),[2]; [9],85% and 83%
same,Population Hoechst High Intensity Objects (%),[2]; [9],13% and 16%
same,Population Membrane Permeable-Phenotype (%),[2]; [9],1% and 0%
same,Population Mitochondria Different-Phenotype (%),[2]; [9],92%
same,Population Mitotic Cells (%),[2]; [9],10% and 14%
same,Population Normal (%),[2]; [9],86% and 83%
same,Population Pyknosed Nuclei (%),[2]; [9],10%
same,Population Tubulin-Different-Phenotype (%),[2]; [9],96% and 94%
same,Total Cell Count,[2]; [9],333 and 303
same,Population Apoptotic (%),[3]; [4],46% and 50%
same,Population Fragmented Nuclei (%),[3]; [4],8% and 5%
same,Population Healthy Nuclei (%),[3]; [4],78% and 65%
same,Population Hoechst High Intensity Objects (%),[3]; [4],0%
same,Population Membrane Permeable-Phenotype (%),[3]; [4],5% and 4%
same,Population Mitochondria Different-Phenotype (%),[3]; [4],0%
same,Population Mitotic Cells (%),[3]; [4],53% and 49%
same,Population Normal (%),[3]; [4],99% and 100%
same,Population Pyknosed Nuclei (%),[3]; [4],12% and 28%
same,Population Tubulin-Different-Phenotype (%),[3]; [4],21% and 15%
same,Total Cell Count,[3]; [4],211 and 198
same,Population Apoptotic (%),[3]; [5],55% and 40%
same,Population Fragmented Nuclei (%),[3]; [5],6% and 10%
same,Population Healthy Nuclei (%),[3]; [5],63% and 68%
same,Population Hoechst High Intensity Objects (%),[3]; [5],0%
same,Population Membrane Permeable-Phenotype (%),[3]; [5],6% and 8%
same,Population Mitochondria Different-Phenotype (%),[3]; [5],21% and 11%
same,Population Mitotic Cells (%),[3]; [5],44% and 60%
same,Population Normal (%),[3]; [5],99% and 100%
same,Population Pyknosed Nuclei (%),[3]; [5],29% and 21%
same,Population Tubulin-Different-Phenotype (%),[3]; [5],72% and 75%
same,Total Cell Count,[3]; [5],152 and 213
same,Population Apoptotic (%),[3]; [6],85% and 72%
same,Population Fragmented Nuclei (%),[3]; [6],12% and 10%
same,Population Healthy Nuclei (%),[3]; [6],44% and 66%
same,Population Hoechst High Intensity Objects (%),[3]; [6],0%
same,Population Membrane Permeable-Phenotype (%),[3]; [6],13% and 5%
same,Population Mitochondria Different-Phenotype (%),[3]; [6],0%
same,Population Mitotic Cells (%),[3]; [6],14% and 27%
same,Population Normal (%),[3]; [6],100% and 99%
same,Population Pyknosed Nuclei (%),[3]; [6],42% and 22%
same,Population Tubulin-Different-Phenotype (%),[3]; [6],25% and 36%
same,Total Cell Count,[3]; [6],197 and 196
same,Population Apoptotic (%),[3]; [7],44% and 42%
same,Population Hoechst High Intensity Objects (%),[3]; [7],0%
same,Population Mitochondria Different-Phenotype (%),[3]; [7],57% and 31%
same,Population Mitotic Cells (%),[3]; [7],55% and 57%
same,Population Normal (%),[3]; [7],100% and 99%
same,Population Pyknosed Nuclei (%),[3]; [7],27% and 17%
same,Population Tubulin-Different-Phenotype (%),[3]; [7],100% and 74%
same,Population Apoptotic (%),[3]; [8],85% and 90%
same,Population Fragmented Nuclei (%),[3]; [8],12% and 10%
same,Population Healthy Nuclei (%),[3]; [8],21% and 20%
same,Population Hoechst High Intensity Objects (%),[3]; [8],2% and 0%
same,Population Membrane Permeable-Phenotype (%),[3]; [8],13% and 17%
same,Population Mitochondria Different-Phenotype (%),[3]; [8],2%
same,Population Mitotic Cells (%),[3]; [8],14% and 9%
same,Population Normal (%),[3]; [8],97% and 99%
same,Population Pyknosed Nuclei (%),[3]; [8],66% and 68%
same,Population Tubulin-Different-Phenotype (%),[3]; [8],47% and 28%
same,Total Cell Count,[3]; [8],172 and 174
same,Population Apoptotic (%),[3]; [9],77% and 73%
same,Population Fragmented Nuclei (%),[3]; [9],11% and 14%
same,Population Healthy Nuclei (%),[3]; [9],60% and 65%
same,Population Hoechst High Intensity Objects (%),[3]; [9],0%
same,Population Membrane Permeable-Phenotype (%),[3]; [9],1% and 2%
same,Population Mitochondria Different-Phenotype (%),[3]; [9],27% and 23%
same,Population Mitotic Cells (%),[3]; [9],22% and 26%
same,Population Normal (%),[3]; [9],100%
same,Population Pyknosed Nuclei (%),[3]; [9],28% and 19%
same,Population Tubulin-Different-Phenotype (%),[3]; [9],72% and 75%
same,Total Cell Count,[3]; [9],140 and 207
